One data set deals with Botrytis cinerea. Put plainly: Antifungal activity against Botryotinia fuckeliana KUCC 869 assessed as growth inhibition at 200 ug/ml at 27 to 29 degC after 7 days by agar tube dilution method. As to conditions: KUCC 869, 168 h, read-out: GI; call rule not given here. Type of data set: functional. In a few lines:
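Agar tube dilution against B. cinerea isolated from infected strawberries. Compounds were taken from 1 mg/mL DMSO stocks into unsolidified Sabouraud agar at 200 μg/mL final. The agar was set as slants and inoculated with 4 mm plugs from 7-day-old culture, then incubated 7 days at 27–29 °C. Linear growth (mm) was measured and % inhibition calculated against control. Miconazole served as standard.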

Data set [1] concerns Macrophomina phaseolina. Put plainly: Drug metabolism in Macrophomina phaseolina KUCC 730 assessed as transformation to oxidative metabolite, 2-beta-methoxyclovan-9-one at 600 mg at 29 degC after 6 days by TLC analysis. Type of data set: ADME, organism-based. The settings on record: in vivo, 144 h. In a few lines: (§1)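 Fungus kept on Sabouraud dextrose agar slants at 4 °C. Medium per 3 L water: glucose 30 g, peptone 15 g, yeast extract 15 g, KH2PO4 15 g, NaCl 15 g, glycerol 30 mL. Adjusted to pH 7.0 and autoclaved. Substrate in acetone, 20 mg per 100 mL flask, added to 24 h stage II cultures. Shaken at 200 rpm, 29 °C, 6 days. Daily TLC monitoring. Substrate-only and fungus-only controls were run.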

Data set [2] has as its system Macrophomina phaseolina. Nature of the data set: Drug metabolism in Macrophomina phaseolina KUCC 730 assessed as transformation to oxidative metabolite, clovan-2-beta, 13-diol-9-one at 600 mg at 29 degC after 6 days by TLC analysis. Type of data set: ADME, organism-based. As to conditions: in vivo, 144 h. In short, it runs like this:
as §1

Data set [3] concerns Macrophomina phaseolina. Put plainly: Drug metabolism in Macrophomina phaseolina KUCC 730 assessed as transformation to oxidative metabolite, clovan-2-beta, 9-beta, 13-triol at 600 mg at 29 degC after 6 days by TLC analysis. Type of data set: ADME, organism-based. The settings on record: in vivo, 144 h. In a few lines:
as §1

Data set [4] has as its system Macrophomina phaseolina. Put plainly: Drug metabolism in Macrophomina phaseolina KUCC 730 assessed as transformation to oxidative metabolite, clovan-2-beta, 9-beta-diol at 600 mg at 29 degC after 6 days by TLC analysis. The format is ADME, organism-based. As to conditions: in vivo, 144 h. In short, it runs like this: as §1
For data set [5], the system named is Macrophomina phaseolina. Nature of the data set: Drug metabolism in Macrophomina phaseolina KUCC 730 assessed as transformation to oxidative metabolite, clovan-2-beta, 9-alpha-diol at 600 mg at 29 degC after 6 days by TLC analysis. The settings on record: in vivo, 144 h. Type of data set: ADME, organism-based. In short, it runs like this: as §1
In data set [6] the test system is Macrophomina phaseolina. Put plainly: Drug metabolism in Macrophomina phaseolina KUCC 730 assessed as transformation to oxidative metabolite, 2-beta-methoxyclovan-9-alpha-13-diol at 600 mg at 29 degC after 6 days by TLC analysis. Type of data set: ADME, organism-based. The settings on record: in vivo, 144 h. In short, it runs like this: as §1

For `C[C@@]12CC[C@H]3[C@](C)(CO)C[C@H](O)[C@@]3(CC[C@@H]1O)C2`, the inhibition of growth at 200 µg/mL with Botrytis cinerea is 11%.

In the case of `C[C@@]12CC[C@H]3[C@](C)(CO)C[C@H](O)[C@@]3(CCC1=O)C2`, in the data set on Botrytis cinerea, the inhibition of growth at 200 µg/mL was determined as 8%.

For the compound `CO[C@H]1C[C@@](C)(CO)[C@@H]2CC[C@@]3(C)C[C@]12CC[C@H]3O`, in the data set with Botrytis cinerea, the inhibition of growth at 200 µg/mL turned out to be 17%.

Consider `CC1(C)C[C@H](O)[C@]23CC[C@H](O)[C@@](C)(CC[C@@H]12)C3`, for which, in the data set with Botrytis cinerea, the inhibition of growth at 200 µg/mL was found to be 32%.

`CO[C@H]1CC(C)(C)[C@@H]2CC[C@@]3(C)C[C@]12CCC3=O`: the inhibition of growth at 200 µg/mL in the data set on Botrytis cinerea was 71%.

Regarding `CO[C@H]1CC(C)(C)[C@@H]2CC[C@@]3(C)C[C@]12CC[C@H]3O` [2BETA-METHOXYCLOVAN-9ALPHA-OL], in the data set on Botrytis cinerea, the inhibition of growth at 200 µg/mL came out at 81%. The Drug metabolism result in the data set with Macrophomina phaseolina [1], in the data set on Macrophomina phaseolina [2], with Macrophomina phaseolina [3], in the data set with Macrophomina phaseolina [4], in the data set on Macrophomina phaseolina [5] and in the data set on Macrophomina phaseolina [6] was “Active” in each case.

With `CC1(C)C[C@H](O)[C@]23CC[C@@H](O)[C@@](C)(CC[C@@H]12)C3` [CLOVANEDIOL], the inhibition of growth at 200 µg/mL with Botrytis cinerea was 59%.

The values above are taken from ChEMBL document CHEMBL3046065, “Metabolites of the fungistatic agent 2β-methoxyclovan-9α-ol by Macrophomina phaseolina” (J Agric Food Chem, 2011).
